Experimental data taken from ChEMBL document CHEMBL3865799, “Synthesis of a series of novel dihydroartemisinin monomers and dimers containing chalcone as a linker and their anticancer activity” (Eur J Med Chem, 2016).

Key:
[1] = Cytotoxicity against human PC3 cells assessed as cell growth inhibition at 0.5 uM after 48 hrs by MTT assay; assay type: functional; conditions: PC-3, 48 h, read-out: GI
Procedure, shortened: (§1)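 Adherent lines at 70–75% confluence, grown at 37 °C in 5% CO2 with 10% FCS. Exposed 48 h to compound in DMSO (vehicle <0.2% v/v). MTT dye added 3 h before termination; formazan dissolved in DMSO, OD 570 nm with 620 nm reference. Growth inhibition expressed as % of untreated; IC50 taken from the dose series.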

[2] = Cytotoxicity against human HL60 cells assessed as cell growth inhibition at 50 uM after 48 hrs by MTT assay; assay type: functional; conditions: HL-60, 48 h, read-out: GI
Procedure, shortened: (§2)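 HL-60 suspension cells, 1.5 × 10^4 per well, grown at 37 °C in 5% CO2 with 10% FCS. Treated 48 h with compound in DMSO (vehicle <0.2% v/v). MTT added 3 h before the end. Formazan dissolved in DMSO and read at 570 nm (reference 620 nm). % growth inhibition computed against untreated cells; IC50 taken from the concentration series.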

[3] = Cytotoxicity against human HL60 cells assessed as cell growth inhibition at 30 uM after 48 hrs by MTT assay; assay type: functional; conditions: HL-60, 48 h, read-out: GI; procedure, shortened: as §2
[4] = Cytotoxicity against human MIAPaCa2 cells assessed as cell growth inhibition at 30 uM after 48 hrs by MTT assay; assay type: functional; conditions: MIA PaCa-2, 48 h, read-out: GI; procedure, shortened: as §1
[5] = Cytotoxicity against human MIAPaCa2 cells assessed as cell growth inhibition at 50 uM after 48 hrs by MTT assay; assay type: functional; conditions: MIA PaCa-2, 48 h, read-out: GI; procedure, shortened: as §1
[6] = Cytotoxicity against human PC3 cells assessed as cell growth inhibition at 30 uM after 48 hrs by MTT assay; assay type: functional; conditions: PC-3, 48 h, read-out: GI; procedure, shortened: as §1
[7] = Cytotoxicity against human PC3 cells assessed as cell growth inhibition at 50 uM after 48 hrs by MTT assay; assay type: functional; conditions: PC-3, 48 h, read-out: GI; procedure, shortened: as §1
[8] = Cytotoxicity against human HepG2 cells assessed as cell growth inhibition at 30 uM after 48 hrs by MTT assay; assay type: functional; conditions: HepG2, 48 h, read-out: GI; procedure, shortened: as §1
[9] = Cytotoxicity against human HepG2 cells assessed as cell growth inhibition at 50 uM after 48 hrs by MTT assay; assay type: functional; conditions: HepG2, 48 h, read-out: GI; procedure, shortened: as §1
[10] = Cytotoxicity against human LS180 cells assessed as cell growth inhibition at 30 uM after 48 hrs by MTT assay; assay type: functional; conditions: LS180, 48 h, read-out: GI; procedure, shortened: as §1
[11] = Cytotoxicity against human LS180 cells assessed as cell growth inhibition at 50 uM after 48 hrs by MTT assay; assay type: functional; conditions: LS180, 48 h, read-out: GI; procedure, shortened: as §1
[12] = Cytotoxicity against human HL60 cells assessed as cell growth inhibition at 0.5 uM after 48 hrs by MTT assay; assay type: functional; conditions: HL-60, 48 h, read-out: GI; procedure, shortened: as §2
[13] = Cytotoxicity against human HL60 cells assessed as cell growth inhibition at 1 uM after 48 hrs by MTT assay; assay type: functional; conditions: HL-60, 48 h, read-out: GI; procedure, shortened: as §2
[14] = Cytotoxicity against human HL60 cells assessed as cell growth inhibition at 10 uM after 48 hrs by MTT assay; assay type: functional; conditions: HL-60, 48 h, read-out: GI; procedure, shortened: as §2
[15] = Cytotoxicity against human HL60 cells assessed as cell growth inhibition after 48 hrs by MTT assay; assay type: functional, cell-based; conditions: HL-60, 48 h; procedure, shortened: as §2
[16] = tested on: Vero; experiment: Selectivity index, ratio of IC50 for African green monkey Vero cells to IC50 for human HL60 cells; assay type: functional
Procedure, shortened: (§3)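 Suspension cells were seeded at 1.5 × 10^4 per well and adherent lines at 70–75% confluence, then exposed to a range of concentrations. MTT was added 3 h before the end, formazan dissolved in DMSO, and OD read at 570 nm (reference 620 nm). Growth inhibition was taken relative to untreated cells. IC50 came from the MTT data; SI = IC50 in Vero cells / IC50 in the tumour line.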

[17] = Cytotoxicity against human MIAPaCa2 cells assessed as cell growth inhibition at 0.5 uM after 48 hrs by MTT assay; assay type: functional; conditions: MIA PaCa-2, 48 h, read-out: GI; procedure, shortened: as §1
[18] = Cytotoxicity against human MIAPaCa2 cells assessed as cell growth inhibition at 1 uM after 48 hrs by MTT assay; assay type: functional; conditions: MIA PaCa-2, 48 h, read-out: GI; procedure, shortened: as §1
[19] = Cytotoxicity against human MIAPaCa2 cells assessed as cell growth inhibition at 10 uM after 48 hrs by MTT assay; assay type: functional; conditions: MIA PaCa-2, 48 h, read-out: GI; procedure, shortened: as §1
[20] = Cytotoxicity against human MIAPaCa2 cells assessed as cell growth inhibition after 48 hrs by MTT assay; assay type: functional, cell-based; conditions: MIA PaCa-2, 48 h; procedure, shortened: as §1
[21] = tested on: Vero; experiment: Selectivity index, ratio of IC50 for African green monkey Vero cells to IC50 for human MIAPaCa2 cells; assay type: functional; procedure, shortened: as §3
[22] = Cytotoxicity against human PC3 cells assessed as cell growth inhibition at 1 uM after 48 hrs by MTT assay; assay type: functional; conditions: PC-3, 48 h, read-out: GI; procedure, shortened: as §1
[23] = Cytotoxicity against human PC3 cells assessed as cell growth inhibition at 10 uM after 48 hrs by MTT assay; assay type: functional; conditions: PC-3, 48 h, read-out: GI; procedure, shortened: as §1
[24] = Cytotoxicity against human PC3 cells assessed as cell growth inhibition after 48 hrs by MTT assay; assay type: functional, cell-based; conditions: PC-3, 48 h
Procedure, shortened: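 Exposed 48 h to compound in DMSO (vehicle <0.2% v/v). MTT dye added 3 h before termination; formazan dissolved in DMSO, OD 570 nm with 620 nm reference. Growth inhibition expressed as % of untreated; IC50 taken from the dose series.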

[25] = tested on: Vero; experiment: Selectivity index, ratio of IC50 for African green monkey Vero cells to IC50 for human PC3 cells; assay type: functional; procedure, shortened: as §3
[26] = Cytotoxicity against human HepG2 cells assessed as cell growth inhibition at 0.5 uM after 48 hrs by MTT assay; assay type: functional; conditions: HepG2, 48 h, read-out: GI; procedure, shortened: as §1
[27] = Cytotoxicity against human HepG2 cells assessed as cell growth inhibition at 1 uM after 48 hrs by MTT assay; assay type: functional; conditions: HepG2, 48 h, read-out: GI; procedure, shortened: as §1
[28] = Cytotoxicity against human HepG2 cells assessed as cell growth inhibition at 10 uM after 48 hrs by MTT assay; assay type: functional; conditions: HepG2, 48 h, read-out: GI; procedure, shortened: as §1
[29] = Cytotoxicity against human HepG2 cells assessed as cell growth inhibition after 48 hrs by MTT assay; assay type: functional, cell-based; conditions: HepG2, 48 h; procedure, shortened: as §1
[30] = tested on: HepG2; experiment: Selectivity index, ratio of IC50 for African green monkey Vero cells to IC50 for human HepG2 cells; assay type: functional; procedure, shortened: as §3
[31] = Cytotoxicity against human LS180 cells assessed as cell growth inhibition at 0.5 uM after 48 hrs by MTT assay; assay type: functional; conditions: LS180, 48 h, read-out: GI; procedure, shortened: as §1
[32] = Cytotoxicity against human LS180 cells assessed as cell growth inhibition at 1 uM after 48 hrs by MTT assay; assay type: functional; conditions: LS180, 48 h, read-out: GI; procedure, shortened: as §1
[33] = Cytotoxicity against human LS180 cells assessed as cell growth inhibition at 10 uM after 48 hrs by MTT assay; assay type: functional; conditions: LS180, 48 h, read-out: GI; procedure, shortened: as §1
[34] = Cytotoxicity against human LS180 cells assessed as cell growth inhibition after 48 hrs by MTT assay; assay type: functional, cell-based; conditions: LS180, 48 h; procedure, shortened: as §1
[35] = Selectivity index, ratio of IC50 for African green monkey Vero cells to IC50 for human LS180 cells; assay type: functional; procedure, shortened: as §3
[36] = Lipophilicity, log P of the compound; assay type: physicochemical; conditions: octanol/water
[37] = Aqueous solubility of the compound at pH 7; assay type: physicochemical

| SMILES | inhibition of growth at 0.5 µM [1] [%] | inhibition of growth at 50 µM [2] [%] | inhibition of growth at 30 µM [3] [%] | inhibition of growth at 30 µM [4] [%] | inhibition of growth at 50 µM [5] [%] | inhibition of growth at 30 µM [6] [%] | inhibition of growth at 50 µM [7] [%] | inhibition of growth at 30 µM [8] [%] | inhibition of growth at 50 µM [9] [%] | inhibition of growth at 30 µM [10] [%] | inhibition of growth at 50 µM [11] [%] | inhibition of growth at 0.5 µM [12] [%] | inhibition of growth at 1 µM [13] [%] | inhibition of growth at 10 µM [14] [%] | IC50 [15] [µM] | Ratio IC50 [16] | inhibition of growth at 0.5 µM [17] [%] | inhibition of growth at 1 µM [18] [%] | inhibition of growth at 10 µM [19] [%] | IC50 [20] [µM] | also measured |
| --- | --- | --- | --- | --- | --- | --- | --- | --- | --- | --- | --- | --- | --- | --- | --- | --- | --- | --- | --- | --- | --- |
| C[C@H]1[C@@H](OCCOc2ccc(/C=C/C(=O)c3ccco3)cc2)O[C@@H]2O[C@@]3(C)CC[C@H]4[C@H](C)CC[C@@H]1[C@@]24OO3 | 15.1 | 91.7 | 89.1 | 39.8 to 67.3 | 77.5 | 55.1 to 58.1 | 69.4 | 25.2 to 67.3 | 26.9 to 42.6 | 26.9 | 28.3 | 38 | 57.5 | 87.4 | 0.7 | 90 | 18.4 | 19.1 | 26.2 | > 50 | Ratio IC50 [21]: 59; inhibition of growth at 1 µM [22]: 15.8%; inhibition of growth at 10 µM [23]: 43.4%; IC50 [24]: 24 µM; Ratio IC50 [25]: 94; inhibition of growth at 0.5 µM [26]: 1%; inhibition of growth at 1 µM [27]: 14.7%; inhibition of growth at 10 µM [28]: 24.8%; IC50 [29]: 22 µM; Ratio IC50 [30]: 68; inhibition of growth at 0.5 µM [31]: 20%; inhibition of growth at 1 µM [32]: 25.7%; inhibition of growth at 10 µM [33]: 26.9%; IC50 [34]: > 50 µM; Ratio IC50 [35]: >200; logP [36]: 5.34 to 7.45; solubility [37]: < 10 µg/mL |
| COc1cc(/C=C/C(=O)c2ccc(OCCO[C@H]3O[C@@H]4O[C@@]5(C)CC[C@H]6[C@H](C)CC[C@@H]([C@H]3C)[C@@]46OO5)cc2)cc(OC)c1OCCO[C@H]1O[C@@H]2O[C@@]3(C)CC[C@H]4[C@H](C)CC[C@@H]([C@H]1C)[C@@]24OO3 | 34.5 | 86.1 | 85.4 | 37.4 to 40.1 | 48.1 | 57.6 | 57.9 | 32.9 | 33.8 to 58.1 | 58.1 | 70.1 | 77.2 | 83.9 | 84.6 | 0.3 | 88 | 37.3 | 38.1 | 38.7 | > 50 | Ratio IC50 [21]: 100; inhibition of growth at 1 µM [22]: 45.9%; inhibition of growth at 10 µM [23]: 50.2%; IC50 [24]: 10 µM; Ratio IC50 [25]: 210; inhibition of growth at 0.5 µM [26]: 38.8%; inhibition of growth at 1 µM [27]: 41.5%; inhibition of growth at 10 µM [28]: 59.1%; IC50 [29]: 4 µM; Ratio IC50 [30]: 210; inhibition of growth at 0.5 µM [31]: 15.3%; inhibition of growth at 1 µM [32]: 27.6%; inhibition of growth at 10 µM [33]: 44.6%; IC50 [34]: 16 µM; Ratio IC50 [35]: 162; logP [36]: 5.34 to 7.45; solubility [37]: < 10 µg/mL |
